Results from different studies.
Cell line: MCF7
Read-out: cell growth or viability

Structure (SMILES)	test	conditions	IC50
COc1cc2ncnc(Nc3ccc(F)c(Cl)c3)c2cc1NC(=O)N/N=C/c1cccn1CCCN1CCCC1	MTT	72 h	1.33 µM
Cc1ccc2nc(-c3ccco3)[nH]c2c1	MTT	48 h	> 100 µM
O=C(NC(=S)NCCCNC(=S)NC(=O)c1ccc2ccccc2c1)c1ccc2ccccc2c1		48 h	1.12 µM
Oc1cccc(Nc2ccc3ncnc(Nc4cccc(C(F)(F)F)c4)c3c2)c1	MTT	24 h	20.5 µM
Oc1ccc(Br)cc1-c1nc2ccccc2[nH]1	MTT	48 h	5.1 µM
COc1cccc2c1C(=O)c1c(O)c3c(c(O)c1C2=O)C[C@@](O)(C(=O)CO)C[C@@H]3O[C@H]1C[C@H](N)[C@H](O)[C@H](C)O1	MTT	48 h	3.1 µM
C=CCn1c(-c2ccc(Cl)cc2)nc2ccccc21	MTT		79 µM
O=c1ccn(Cc2cn(-c3c4ccccc4nc4ccccc34)nn2)c(=O)[nH]1	MTT		10.9 µM
Cc1ccc2nc(-c3ccccc3O)[nH]c2c1	MTT	48 h	18 µM
O=C(NC(=S)NC1CCCCC1)c1ccc2ccccc2c1		48 h	5.22 µM
O=Cc1ccc(CO)o1	WST-1	48 h	46.2 µM
CC[C@H](C)C(=O)O[C@H]1C[C@H](O)C=C2C=C[C@H](C)[C@H](CC[C@@H](O)C[C@@H](O)CC(=O)O)[C@H]21	SRB	72 h	98 µg/mL
COc1ccc(C2=N[C@@H](c3ccc(Cl)cc3)[C@@H](c3ccc(Cl)cc3)N2C(=O)N2CCNC(=O)C2)c(OC(C)C)c1	MTT	48 h	11 µM
O=C(N/N=C/CN1CCCC1)Nc1cc2c(Nc3ccc(F)c(Cl)c3)ncnc2cc1O[C@H]1CCOC1	MTT	72 h	3.12 µM
CC/C(=C(\c1ccc(O)cc1)c1ccc(OCCNC)cc1)c1ccccc1		5 days	0.675 µM
C[C@H]1O[C@@H](n2cc(F)c(=O)[nH]c2=O)[C@H](O)[C@@H]1O	CCK-8	48 h	> 50 µM
Clc1ccc(Cn2c(-c3ccc(Cl)cc3)nc3ccccc32)cc1	MTT		8.56 µM
COc1cc2ncnc(Nc3ccc(F)c(Cl)c3)c2cc1NC(=O)N/N=C/c1cccn1CCCN1CCOCC1	MTT	72 h	1.44 µM
Cc1ccc(-c2nn(-c3ccc(S(C)(=O)=O)cc3)cc2/C=N\N=c2/[nH]c(-c3ccc([N+](=O)[O-])cc3)cs2)cc1	MTT	48 h	36 µM
COc1cccc2c1C(=O)c1c(O)c3c(c(O)c1C2=O)C[C@@](O)(C(=O)CO)C[C@@H]3O[C@H]1C[C@H](N)[C@H](O)[C@H](C)O1	MTT		19.7 µM
O=S(=O)(NN=Cc1cn(CCN2CCOCC2)c2ccccc12)c1cccc2ncccc12	MTT	48 h	79.1 µM
O=c1[nH]c(=S)[nH]c2c1CCCN2	MTT	72 h	> 100 µM
COc1cccc2c1C(=O)c1c(O)c3c(c(O)c1C2=O)C[C@@](O)(C(=O)CO)C[C@@H]3O[C@H]1C[C@H](N)[C@H](O)[C@H](C)O1	resazurin	72 h	0.24 µM
Oc1cccc(-c2nc3ccccc3[nH]2)c1	MTT	48 h	> 100 µM
Oc1ncnc2cc(Nc3nc(-c4ccc(F)cc4)cs3)ccc12	MTT		3.71 µM
